Where only a bound is given, the exact number is not on record here.

For one test, the target named is Tubulin (Bos taurus, UniProt Q6B856+Q862L2+Q862F3). As to the kind of experiment: Inhibition of tubulin (10 uM) polymerization, after a 20 min incubation at 30 degrees Centigrade. The class given is functional.
A further test concerns the target Tubulin (Bos taurus) (UniProt Q6B856+Q862L2+Q862F3). As to the kind of experiment: Percent inhibition of 5 uM of [3H]colchicine binding to 1 uM of tubulin by 5 uM of compound after a 10 minute incubation at 37 degrees C. The class given is protein assay. Put shortly: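 Tubulin purified to electrophoretic homogeneity from bovine brain, used at 1.0 µM with [3H]colchicine and inhibitor both at 5.0 µM. […] At least two independent experiments per compound.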

As to `COc1ccc(-c2oc3cc(OC)ccc3c2-c2cc(OC)c(OC)c(OC)c2)cc1`, on Tubulin, the half-inhibitory concentration (IC50) is more than 40 µM.

In the case of `COc1ccc2c(C(=O)c3cc(OC)c(OC)c(OC)c3)c(-c3ccc(OC)c(O)c3)sc2c1`, the inhibition at Tubulin (Bos taurus) is 21%.

Consider `COc1ccc(-c2oc3cc(OC)ccc3c2C(=O)c2cc(OC)c(OC)c(OC)c2)cc1`, for which the inhibition at Tubulin (Bos taurus) is 77%.

The values are drawn from ChEMBL document CHEMBL1135475, “One-pot synthesis of benzo[b]furan and indole inhibitors of tubulin polymerization” (J Med Chem, 2002).
